Measured values collected from several papers.
Protocols differ between the studies behind these lines.
Effect on: metabolic stability
Species: rat

| Structure (SMILES) | medium | tested at | pH | half-life |
| --- | --- | --- | --- | --- |
| Cc1ncc2n1-c1ccc(Cl)cc1C(c1ccccc1F)=NC2 | hepatocytes | – | – | 20.4 min |
| Cc1[nH]c(C)c(S(=O)(=O)Nc2ccc(S(F)(F)(F)(F)F)c(Cl)c2)c1C(=O)N1CCC(F)(F)C1 | liver microsomes | – | – | 34 min |
| C[C@]12CC[C@H]3[C@@H](CCC4=CC(=O)CC[C@@]43C)[C@@H]1CC[C@@H]2O | liver microsomes | – | – | 1.55 min |
| O=c1[nH]c2ccccc2n1C1CCN(CCCC(c2ccc(F)cc2)c2ccc(F)cc2)CC1 | liver microsomes | 100 ng/mL | – | 80 min |
| C[C@]12CC[C@H]3[C@@H](CCC4=CC(=O)CC[C@@]43C)[C@@H]1CC[C@@H]2O | liver microsomes | 1 µM | pH 7.4 | 5.45 min |
| Cc1[nH]c(C)c(S(=O)(=O)Nc2ccc(S(=O)(=O)F)c(Cl)c2)c1C(=O)N1CCC(F)(F)C1 | liver microsomes | – | – | 11 min |
| CC(C)CC(=O)OC[C@H]1O[C@@](C#N)(c2ccc3c(N)ncnn23)[C@H](O)[C@@H]1O | plasma | 5 µM | – | 0.422 min |
| CC(=O)c1c(C)c2cnc(Nc3ccc(C4CCN(CCS(C)(=O)=O)CC4)cn3)nc2n(C2CCCC2)c1=O | liver microsomes | – | – | 65.4 min |
